Results from ChEMBL document CHEMBL4270599, “Synthesis of a 3'-C-ethynyl-β-d-ribofuranose purine nucleoside library: Discovery of C7-deazapurine analogs as potent antiproliferative nucleosides” (Eur J Med Chem, 2018).

How the values were obtained:
[1] = system: K562; assay: Growth inhibition of human K562 cells assessed as cell growth at 10^-8 M incubated for 48 hrs by sulforhodamine B assay relative to control; assay type: functional; settings: K562, 48 h, read-out: Activity
[2] = system: A498; assay: Growth inhibition of human A498 cells assessed as cell growth at 10^-6 M incubated for 48 hrs by sulforhodamine B assay relative to control; assay type: functional; settings: A498, 48 h, read-out: Activity
[3] = system: BT-549; assay: Growth inhibition of human BT549 cells assessed as cell growth at 10^-6 M incubated for 48 hrs by sulforhodamine B assay relative to control; assay type: functional; settings: BT-549, 48 h, read-out: Activity
[4] = system: IGROV-1; assay: Growth inhibition of human IGROV1 cells assessed as cell growth at 10^-8 M incubated for 48 hrs by sulforhodamine B assay relative to control; assay type: functional; settings: IGROV-1, 48 h, read-out: Activity
[5] = system: OVCAR-8; assay: Growth inhibition of human OVCAR8 cells assessed as cell growth at 10^-8 M incubated for 48 hrs by sulforhodamine B assay relative to control; assay type: functional; settings: OVCAR-8, 48 h, read-out: Activity
[6] = system: HCC 2998; assay: Cytotoxicity against human HCC2998 cells after 48 hrs by SRB assay; assay type: functional; settings: HCC 2998, 48 h; for GI50: read-out: GI50; for CC50: read-out: LC50 (the source's name); for TGI: read-out: TGI
[7] = system: MDA-MB-231; assay: Growth inhibition of human MDA-MB-231 cells assessed as cell growth at 10^-7 M incubated for 48 hrs by sulforhodamine B assay relative to control; assay type: functional; settings: MDA-MB-231, 48 h, read-out: Activity
[8] = system: K562; assay: Cytotoxicity against human K562 cells after 48 hrs by SRB assay; assay type: functional; settings: K562, 48 h; for GI50: read-out: GI50; for CC50: read-out: pLC50 (the source's name) (converted)
[9] = system: M14; assay: Growth inhibition of human M14 cells assessed as cell growth at 10^-6 M incubated for 48 hrs by sulforhodamine B assay relative to control; assay type: functional; settings: M14, 48 h, read-out: Activity
[10] = system: A498; assay: Growth inhibition of human A498 cells assessed as cell growth at 10^-8 M incubated for 48 hrs by sulforhodamine B assay relative to control; assay type: functional; settings: A498, 48 h, read-out: Activity
[11] = system: KM12; assay: Cytotoxicity against human KM12 cells after 48 hrs by SRB assay; assay type: functional; settings: KM12, 48 h; for GI50: read-out: GI50; for CC50: read-out: LC50 (the source's name)
[12] = system: SR; assay: Growth inhibition of human SR cells assessed as cell growth at 10^-7 M incubated for 48 hrs by sulforhodamine B assay relative to control; assay type: functional; settings: read-out: Activity
[13] = system: EKVX; assay: Growth inhibition of human EKVX cells assessed as cell growth at 10^-7 M incubated for 48 hrs by sulforhodamine B assay relative to control; assay type: functional; settings: read-out: Activity
[14] = system: DU-145; assay: Growth inhibition of human DU145 cells assessed as cell growth at 10^-7 M incubated for 48 hrs by sulforhodamine B assay relative to control; assay type: functional; settings: DU-145, 48 h, read-out: Activity
[15] = system: OVCAR-5; assay: Cytotoxicity against human OVCAR5 cells after 48 hrs by SRB assay; assay type: functional; settings: OVCAR-5, 48 h; for GI50: read-out: GI50; for CC50: read-out: LC50 (the source's name)
[16] = system: 786-0; assay: Growth inhibition of human 786-0 cells assessed as cell growth at 10^-7 M incubated for 48 hrs by sulforhodamine B assay relative to control; assay type: functional; settings: 786-0, 48 h, read-out: Activity
[17] = system: NCI-H23; assay: Growth inhibition of human NCI-H23 cells assessed as cell growth at 10^-7 M incubated for 48 hrs by sulforhodamine B assay relative to control; assay type: functional; settings: NCI-H23, 48 h, read-out: Activity
[18] = system: PC-3; assay: Growth inhibition of human PC3 cells assessed as cell growth at 10^-7 M incubated for 48 hrs by sulforhodamine B assay relative to control; assay type: functional; settings: PC-3, 48 h, read-out: Activity
[19] = system: KM12; assay: Growth inhibition of human KM12 cells assessed as cell growth at 10^-5 M incubated for 48 hrs by sulforhodamine B assay relative to control; assay type: functional; settings: KM12, 48 h, read-out: Activity
[20] = system: A549; assay: Cytotoxicity against human A549 cells after 48 hrs by SRB assay; assay type: functional; settings: A549, 48 h; for GI50: read-out: GI50
[21] = system: SF-539; assay: Growth inhibition of human SF539 cells assessed as cell growth at 10^-8 M incubated for 48 hrs by sulforhodamine B assay relative to control; assay type: functional; settings: SF-539, 48 h, read-out: Activity
[22] = system: HMEC-1; assay: Antiproliferative activity against HMEC1 cells after 4 days by Coulter counter method; assay type: cell-based; settings: Homo sapiens, HMEC-1, 96 h
Outline: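 Primary HUVEC, primary HMVEC-d and the HMEC-1 line seeded at 20,000 cells/well in gelatin-coated plates in EC growth medium (EGM2). After overnight incubation, 5-fold compound dilutions added. Cells proliferated four days with compound, then trypsinized and counted by Coulter counter to derive IC₅₀.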

[23] = system: OVCAR-3; assay: Growth inhibition of human OVCAR3 cells assessed as cell growth at 10^-4 M incubated for 48 hrs by sulforhodamine B assay relative to control; assay type: functional; settings: OVCAR-3, 48 h, read-out: Activity
[24] = system: OVCAR-5; assay: Growth inhibition of human OVCAR5 cells assessed as cell growth at 10^-8 M incubated for 48 hrs by sulforhodamine B assay relative to control; assay type: functional; settings: OVCAR-5, 48 h, read-out: Activity
[25] = system: SW-620; assay: Growth inhibition of human SW620 cells assessed as cell growth at 10^-7 M incubated for 48 hrs by sulforhodamine B assay relative to control; assay type: functional; settings: SW-620, 48 h, read-out: Activity
[26] = system: MDA-MB-231; assay: Growth inhibition of human MDA-MB-231 cells assessed as cell growth at 10^-8 M incubated for 48 hrs by sulforhodamine B assay relative to control; assay type: functional; settings: MDA-MB-231, 48 h, read-out: Activity
[27] = system: SNB-75; assay: Growth inhibition of human SNB75 cells assessed as cell growth at 10^-6 M incubated for 48 hrs by sulforhodamine B assay relative to control; assay type: functional; settings: SNB-75, 48 h, read-out: Activity
[28] = system: Malme-3M; assay: Growth inhibition of human MALME-3M cells assessed as cell growth at 10^-7 M incubated for 48 hrs by sulforhodamine B assay relative to control; assay type: functional; settings: read-out: Activity
[29] = system: HCC 2998; assay: Growth inhibition of human HCC2998 cells assessed as cell growth at 10^-7 M incubated for 48 hrs by sulforhodamine B assay relative to control; assay type: functional; settings: HCC 2998, 48 h, read-out: Activity
[30] = system: RPMI-8226; assay: Cytotoxicity against human RPMI8226 cells after 48 hrs by SRB assay; assay type: functional; settings: RPMI-8226, 48 h; for GI50: read-out: GI50; for CC50: read-out: LC50 (the source's name); for TGI: read-out: TGI

With `C#C[C@@]1(O)[C@@H](CO)O[C@@H](n2cc(I)c3c(N)ncnc32)[C@@H]1O` the growth at 0.01 µM [1] was 95 to 102%, the growth at 1 µM [2] was 1 to 29% and the growth at 1 µM [3] was 17 to 32%. The growth at 0.01 µM [4] was 39 to 60%, the growth at 0.01 µM [5] was 75 to 89% and the GI50 [6] was 221 to 267 nM. It also gave a CC50 [6] greater than 100000 nM, a TGI [6] of 2600 to 3470 nM and a growth at 0.1 µM [7] of 60%. For the same compound, the GI50 [8] was 59.5 to 69 nM, the TGI ([8]; read-out: TGI) was greater than 100000 nM and the CC50 [8] was greater than 100000 nM. The TGI ([8]; read-out: pTGI) was greater than 100000 nM, the growth at 1 µM [9] was 38 to 43% and the growth at 0.01 µM [10] was 88 to 102%. It also gave a GI50 [11] of 92.8 to 99.8 nM, a CC50 [11] greater than 100000 nM and a TGI ([11]; read-out: TGI) greater than 100000 nM. It also gave a TGI ([11]; read-out: pTGI (converted)) greater than 100000 nM, a growth at 0.1 µM [12] of 60 to 86% and a growth at 0.1 µM [13] of 69 to 75%. It also gave a growth at 0.1 µM [14] of 50 to 57%, a GI50 [15] of 515 to 1690 nM and a CC50 [15] greater than 100000 nM. It also gave a TGI ([15]; read-out: TGI) greater than 100000 nM, a TGI ([15]; read-out: pTGI (converted)) greater than 100000 nM and a growth at 0.1 µM [16] of 72 to 79%. The growth at 0.1 µM [17] was 67 to 75%, the growth at 0.1 µM [18] was 43 to 48% and the growth at 10 µM [19] was 3 to 12%. The GI50 [20] was 297 to 589 nM, the CC50 ([20]; read-out: LC50 (the source's name)) was greater than 100000 nM and the TGI ([20]; read-out: TGI) was greater than 100000 nM. For the same compound, the TGI ([20]; read-out: pTGI (converted)) was greater than 100000 nM, the growth at 0.01 µM [21] was 89 to 102% and the IC50 [22] was 18 nM. It also gave a growth at 100 µM [23] of 1 to 2%, a growth at 0.01 µM [24] of 79 to 80% and a growth at 0.1 µM [25] of 39%. For the same compound, the growth at 0.01 µM [26] was 96 to 100%, the growth at 1 µM [27] was 27 to 39% and the growth at 0.1 µM [28] was 78 to 99%. It also gave a growth at 0.1 µM [29] of 70 to 75%, a GI50 [30] of 275 to 428 nM and a CC50 [30] of 91500 to 100000 nM. For the same compound, the TGI [30] was 4570 to 6650 nM.
In the case of `C#C[C@@]1(O)[C@@H](CO)O[C@@H](n2cc(Cl)c3c(N)ncnc32)[C@@H]1O`, the growth at 0.01 µM [1] is reported as 93 to 97%, the growth at 1 µM [2] is reported as -63% and the growth at 0.01 µM [4] is reported as 91 to 94%. It also gave a growth at 0.01 µM [5] of 50 to 62%, a GI50 [6] of 182 to 191 nM and a CC50 [6] greater than 100000 nM. For the same compound, the TGI [6] was 501 to 565 nM, the growth at 0.1 µM [7] was 60 to 71% and the GI50 [8] was 78.1 to 126 nM. The TGI ([8]; read-out: TGI) was greater than 100000 nM, the CC50 [8] was greater than 100000 nM and the TGI ([8]; read-out: pTGI) was greater than 100000 nM. The growth at 0.01 µM [10] was 103 to 107%, the GI50 [11] was 126 to 161 nM and the CC50 [11] was greater than 100000 nM. The TGI ([11]; read-out: TGI) was greater than 100000 nM, the TGI ([11]; read-out: pTGI (converted)) was greater than 100000 nM and the growth at 0.1 µM [12] was 34 to 46%. It also gave a growth at 0.1 µM [13] of 78 to 79%, a growth at 0.1 µM [14] of 51 to 61% and a GI50 [15] of 280 to 644 nM. It also gave a CC50 [15] greater than 100000 nM, a TGI ([15]; read-out: TGI) of 70800 to 100000 nM and a growth at 0.1 µM [16] of 89 to 94%. For the same compound, the growth at 0.1 µM [17] was 69 to 73%, the growth at 0.1 µM [18] was 62 to 70% and the growth at 10 µM [19] was 5 to 9%. The GI50 [20] was 138 to 237 nM, the CC50 ([20]; read-out: pLC50 (the source's name) (converted)) was greater than 100000 nM and the growth at 0.01 µM [21] was 88 to 92%. For the same compound, the IC50 [22] was 3.5 nM, the growth at 0.01 µM [24] was 95 to 97% and the growth at 0.1 µM [25] was 34 to 50%. For the same compound, the growth at 0.01 µM [26] was 88 to 100%, the growth at 0.1 µM [28] was 79 to 80% and the growth at 0.1 µM [29] was 79 to 80%. It also gave a GI50 [30] of 144 to 159 nM, a CC50 [30] greater than 100000 nM and a TGI [30] of 521 to 708 nM.
